{"source": "paper PMC5397363", "about": "(Molecular microbiology, 2017)", "key": {"[1]": {"biological_target": "T1, Prp (Staphylococcus aureus, UniProt Q2FXS9)", "T1 sequence (Q2FXS9 whole entry)": "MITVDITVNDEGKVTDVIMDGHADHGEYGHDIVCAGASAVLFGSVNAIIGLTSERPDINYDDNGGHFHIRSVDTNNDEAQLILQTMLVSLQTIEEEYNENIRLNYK", "assay": "Fluorogenic peptide cleavage assay, Michaelis-Menten kinetics of wild-type Prp", "assay_type": "biochemical", "details": "pH 7.0"}, "[2]": {"biological_target": "T1, Prp", "assay": "Inhibition of Prp by chloromethylketone-containing substrate peptide", "assay_type": "biochemical", "how_it_was_run": "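Recombinant S. aureus Prp was purified on Ni-NTA, with the His6-SUMO tag removed by Ulp1. It was tested in a fluorogenic peptide cleavage assay in 50 mM sodium phosphate pH 7.0 with 1.5 mM DTT, 2.35 mM EDTA and 2.53% DMSO (final). Fluorescence (ex 325/em 414 nm) was read every 8 s for 10 min at ambient temperature. Percent inhibition was taken from initial velocities relative to a no-inhibitor control.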"}, "[3]": {"biological_target": "T1, Prp", "assay": "Reaction of Prp with Ellman's reagent under non-denaturing conditions"}}, "note": "Several values for one entry are separate records, joined by “and”; a condition that tells them apart may be missing. Equal entries are not always repeated. * marks the point of attachment. CH2Cl = ClC*", "data": [{"compound": "2-aminobenzoic acid-KLNLQFFASKK-dinitrophenol [fluorogenic substrate]", "values": [{"measurement": "turnover number (kcat)", "setting": "[1]; ET constrained to 42.765 nM active sites (2 per dimer)", "result": "0.0458 ± 0.0014 s⁻¹ and 0.05 ± 0.00 s⁻¹"}, {"measurement": "specificity constant (kcat/Km)", "setting": "[1]", "result": "251100 ± 39300 M⁻¹ s⁻¹ and 250000 ± 40000 M⁻¹ s⁻¹"}]}, {"compound": "Ac-KLNLQFF-CH2Cl", "values": [{"measurement": "inhibition of Prp (qualitative)", "setting": "[2]", "result": "inhibited"}]}, {"compound": "O=C(O)c1cc(SSc2ccc([N+](=O)[O-])c(C(=O)O)c2)ccc1[N+](=O)[O-]", "note": "[Ellman’s reagent, 5,5′-dithiobis(2-nitrobenzoic acid)]", "values": [{"measurement": "reaction with Prp (qualitative)", "setting": "[3]", "result": "readily reacts"}]}]}
